Measurements reported in ChEMBL document CHEMBL4219146, “Synthesis and Pharmacological Evaluation of Heterocyclic Carboxamides: Positive Allosteric Modulators of the M1 Muscarinic Acetylcholine Receptor with Weak Agonist Activity and Diverse Modulatory Profiles” (J Med Chem, 2018).
Calls of active or inactive are those of the source. The calls are words filed in the database; no cut-off is given here.

Assays:
[1] = biological target: T1, Muscarinic acetylcholine receptor M1 (Homo sapiens) (UniProt P11229); assay: Positive allosteric modulation of human muscarinic acetylcholine receptor M1 expressed in flpIn-CHO cells assessed as potentiation of acetylcholine-mediated IP1 accumulation at 10 uM measured after 1 hr by based HTRF assay relative to control; format: functional, cell-based
T1 sequence (whole entry): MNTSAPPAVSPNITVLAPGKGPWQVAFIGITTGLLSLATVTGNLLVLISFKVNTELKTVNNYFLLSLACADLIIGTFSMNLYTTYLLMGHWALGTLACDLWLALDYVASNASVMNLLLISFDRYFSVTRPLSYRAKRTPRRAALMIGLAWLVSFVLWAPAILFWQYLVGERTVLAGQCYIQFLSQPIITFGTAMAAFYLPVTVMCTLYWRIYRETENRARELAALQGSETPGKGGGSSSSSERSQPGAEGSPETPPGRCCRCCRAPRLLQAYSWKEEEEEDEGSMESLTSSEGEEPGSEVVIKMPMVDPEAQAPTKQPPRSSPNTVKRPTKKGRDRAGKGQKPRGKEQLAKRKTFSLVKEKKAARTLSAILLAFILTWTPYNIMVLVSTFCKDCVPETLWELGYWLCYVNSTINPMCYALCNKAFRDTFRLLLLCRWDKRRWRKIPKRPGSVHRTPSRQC
How it was run: (§1)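 FlpIn CHO-hM1 cells, 25,000/well, seeded overnight, then preincubated 1 h at 37 °C in HEPES stimulation buffer with 50 mM LiCl, pH 7.4. ACh concentration-response curves run ± 10 µM modulator for 1 h at 37 °C. IP1 read by HTRF (665/620 nm) from lysates, interpolated from a standard curve and normalized to the ACh maximum. ∆pEC50 and ∆baseline taken versus ACh alone. ≥3 experiments, in duplicate.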

[2] = biological target: T1, Muscarinic acetylcholine receptor M1 (Homo sapiens); assay: Intrinsic activity at human muscarinic acetylcholine receptor M1 expressed in flpIn-CHO cells assessed as induction of IP1 accumulation at 10 uM after 1 hr by HTRF assay relative to control; format: functional, cell-based; how it was run: as §1
[3] = biological target: T1, Muscarinic acetylcholine receptor M1 (Homo sapiens); assay: Displacement of [3H]-NMS from human muscarinic acetylcholine receptor M1 […] after 5 hrs by liquid scintillation counting
[4] = biological target: T1, Muscarinic acetylcholine receptor M1 (Homo sapiens); assay: Displacement of [3H]-NMS from human muscarinic acetylcholine receptor M1 expressed in flpIn-CHO cell membranes after 5 hrs in presence of acetylcholine at EC20 by liquid scintillation counting
How it was run: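 Whole-cell binding in FlpIn CHO-hM1 cells, 50,000/well, plated overnight and PBS-washed. Modulator titrated with a fixed EC20 ACh plus 0.2 nM [3H]NMS for 5 h at room temperature in HEPES/NaCl/MgCl2 buffer, pH 7.4. 100 µM atropine defined nonspecific binding. Cells washed with ice-cold saline and counted by scintillation. Data fitted to the allosteric ternary complex model.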

[5] = biological target: T2, Muscarinic acetylcholine receptor M1 (Homo sapiens, UniProt P11229); assay: Allosteric agonist at human muscarinic acetylcholine receptor M1 expressed in CHO cells assessed as induction of calcium mobilization after 2.5 mins by Fluo-4AM-based FLIPR assay; format: functional, cell-based
T2 sequence (P11229 whole entry): T1 sequence (whole entry)

[6] = biological target: T2, Muscarinic acetylcholine receptor M1; assay: Positive allosteric modulation of human muscarinic acetylcholine receptor M1 expressed in CHO cells assessed as potentiation of acetylcholine-induced calcium mobilization preincubated for 2.5 mins followed by acetylcholine addition measured after 1 min by Fluo-4AM-based FLIPR assay; format: functional, cell-based
[7] = biological target: T1, Muscarinic acetylcholine receptor M1 (Homo sapiens); assay: Allosteric agonist at human muscarinic acetylcholine receptor M1 expressed in CHO-NFAT cells assessed as induction of calcium mobilization after 4 mins by Fluo-4AM-based FLIPR assay; format: functional, cell-based

Compound | Activity [1] | Intrinsic activity [2] | further results
Cn1cc(-c2ccc(Cn3cc(C(=O)N[C@H]4CCCC[C@@H]4N)c4ncccc43)cc2)cn1 | Active | – | –
Cn1cc(-c2ccc(Cn3cc(C(=O)N4CCNCC4)c4ncccc43)cc2)cn1 | – | Active | –
Cn1cc(-c2ccc(Cn3cc(C(=O)N4CCN(C(=O)OC(C)(C)C)CC4)c4ncccc43)cc2)cn1 | inactive | – | –
Cn1cc(-c2ccc(Cn3nc(C(=O)N[C@H]4CCCC[C@@H]4O)c4ccccc43)cc2)cn1 | Active | Active | –
CN(C)C(=O)c1cn(Cc2ccc(-c3cnn(C)c3)cc2)c2cccnc12 | Active | inactive | –
Cn1cc(-c2ccc(Cn3cc(C(=O)N4CCCC4)c4ncccc43)cc2)cn1 | Active | inactive | –
Cn1cc(-c2ccc(Cn3cc(C(=O)N[C@H]4CC[C@H](O)CC4)c4ncccc43)cc2)cn1 | – | Active | –
Cc1cnc(C(=O)N[C@@H]2CCOC[C@H]2O)cc1Cc1ccc(-c2cscn2)cc1 | – | – | pKb [3]: 6.2
Cn1cc(-c2ccc(Cn3cc(C(=O)N[C@H]4CCCC[C@@H]4O)c4c(F)cccc43)cc2)cn1 | Active | Active | –
CNC(=O)c1cn(Cc2ccc(-c3cnn(C)c3)cc2)c2cccnc12 | Active | – | –
Cn1cc(-c2ccc(Cn3cc(C(=O)N[C@H]4CCCC[C@@H]4O)c4c(Cl)cccc43)cc2)cn1 | Active | Active | –
Cn1cc(-c2ccc(Cn3cc(C(=O)Nc4ccccc4O)c4ncccc43)cc2)cn1 | inactive | 14% | –
Cn1cc(-c2ccc(Cn3cc(C(=O)NC4CCC(=O)CC4)c4ncccc43)cc2)cn1 | – | Active | –
CN(C(=O)c1cn(Cc2ccc(-c3cnn(C)c3)cc2)c2cccnc12)C1CCCCC1 | – | 0.57 | log(IA) [2]: -0.24; pKb [4]: 4.91
Cn1cc(-c2ccc(Cn3cc(C(=O)NC4CCOCC4)c4ncccc43)cc2)cn1 | – | Active | –
Cn1cc(-c2ccc(Cn3cc(C(=O)Nc4ccccc4)c4ncccc43)cc2)cn1 | – | 73% | –

Compound | Activity [1] | Intrinsic activity [2] | further results
Cn1cc(-c2ccc(Cn3cc(C(N)=O)c4ncccc43)cc2)cn1 | Active | – | –
CCNC(=O)c1cn(Cc2ccc(-c3cnn(C)c3)cc2)c2cccnc12 | – | 3.63 | log(IA) [2]: 0.56; pKb [4]: 4.61
Cn1cc(-c2ccc(Cn3cc(C(=O)N[C@H]4CCCO[C@@H]4O)c4ncccc43)cc2)cn1 | – | Active | –
Cn1cc(-c2ccc(Cn3cc(C(=O)N[C@H]4CCCC[C@@H]4O)c4ccccc43)cc2)cn1 | Active | Active | –
Cn1cc(-c2ccc(Cn3cc(C(=O)N[C@@H]4CCCC[C@H]4O)c4c(F)cc(F)cc43)cn2)cn1 | – | – | EC50 [5]: 4800 nM; EC50 [6]: 210 nM
COc1ccc(Cn2cc(C(=O)O)c(=O)c3ccccc32)cc1 | – | – | Intrinsic activity [7]: 2.09; log(IA) [7]: 0.32; pKb [3]: 5.48
Cn1cc(-c2ccc(Cn3cc(C(=O)NC4CCCCC4)c4ncccc43)cc2)cn1 | – | Active | –
O=C(O)c1ccc(Cn2cc(C(=O)N[C@H]3CCCC[C@@H]3O)c3ncccc32)cc1 | – | 2.88 | log(IA) [2]: 0.46; pKb [4]: 4.63
Cn1cc(-c2ccc(Cn3ccc(C(=O)N[C@H]4CCCC[C@@H]4O)c3)cc2)cn1 | – | 3.31 | log(IA) [2]: 0.52; fold change (FC) [1]: 7; pKb [4]: 4.19
CCN(CC)C(=O)c1cn(Cc2ccc(-c3cnn(C)c3)cc2)c2cccnc12 | – | 0 | pKb [4]: 4.43
Cn1cc(-c2ccc(Cn3cc(C(=O)N[C@H]4CCOC[C@@H]4O)c4ncccc43)cc2)cn1 | – | Active | –
Cn1cc(-c2ccc(Cn3cc(C(=O)N[C@H]4CCC[C@@H]4O)c4ncccc43)cc2)cn1 | – | Active | –
Cn1cc(-c2ccc(Cn3cc(C(=O)NC4CCNCC4)c4ncccc43)cc2)cn1 | – | Active | –
Cn1cc(-c2ccc(Cn3cc(C(=O)N[C@H]4CCCC[C@@H]4O)c4ncccc43)cc2)cn1 | Active | 22.9 | log(IA) [2]: 1.36; pKb [3]: 5.92
Cn1cc(-c2ccc(Cn3cc(C(=O)N4CCCCC4)c4ncccc43)cc2)cn1 | inactive | inactive | –
